In ChEMBL document CHEMBL5329211, “Selective isoxazolopyrimidine PAT1 (SLC26A6) inhibitors for therapy of intestinal disorders” (RSC Med Chem, 2023):
The source made the active and inactive calls. No cut-off for these calls is given here.

How the values were obtained:
[1] = molecular target: Solute carrier family 26 member 6 (Mus musculus) (UniProt Q8CIW6); test: Inhibition of SLC26A6 (unknown origin) expressed in rat FRT cells coexpressing YFP halide-sensing protein assessed as iodide-chloride exchange incubated for 2 sec by fluorescence quenching analysis
[2] = In vivo inhibition of PAT1 in intestinal closed-loop CD-1 mouse model harboring CFTR delF508/delF508 mutant assessed as reduction in loop fluid volume in ileum measured for 30 mins; format: functional; conditions: 0.5 h
Outline: (§1)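 Mice (wild-type CD1 or homozygous F508del CF, 10-16 wk, both sexes) fasted 24 h with free access to 5% dextrose water. Under isoflurane at 36-38 °C, 2-3 ileal loops (2-3 cm) were tied off and injected with 100 µL PBS pH 7.4 containing 30 µM inhibitor, 10 µM tenapanor or 0.1% DMSO vehicle. Loops removed at 0 or 30 min in separate mice; length and weight measured for fluid absorption. One-way ANOVA with Newman-Keuls.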

[3] = molecular target: T1, Anoctamin-1 (Homo sapiens) (UniProt Q5XXA6); test: Inhibition of TMEM16A (unknown origin)
T1 sequence (whole entry): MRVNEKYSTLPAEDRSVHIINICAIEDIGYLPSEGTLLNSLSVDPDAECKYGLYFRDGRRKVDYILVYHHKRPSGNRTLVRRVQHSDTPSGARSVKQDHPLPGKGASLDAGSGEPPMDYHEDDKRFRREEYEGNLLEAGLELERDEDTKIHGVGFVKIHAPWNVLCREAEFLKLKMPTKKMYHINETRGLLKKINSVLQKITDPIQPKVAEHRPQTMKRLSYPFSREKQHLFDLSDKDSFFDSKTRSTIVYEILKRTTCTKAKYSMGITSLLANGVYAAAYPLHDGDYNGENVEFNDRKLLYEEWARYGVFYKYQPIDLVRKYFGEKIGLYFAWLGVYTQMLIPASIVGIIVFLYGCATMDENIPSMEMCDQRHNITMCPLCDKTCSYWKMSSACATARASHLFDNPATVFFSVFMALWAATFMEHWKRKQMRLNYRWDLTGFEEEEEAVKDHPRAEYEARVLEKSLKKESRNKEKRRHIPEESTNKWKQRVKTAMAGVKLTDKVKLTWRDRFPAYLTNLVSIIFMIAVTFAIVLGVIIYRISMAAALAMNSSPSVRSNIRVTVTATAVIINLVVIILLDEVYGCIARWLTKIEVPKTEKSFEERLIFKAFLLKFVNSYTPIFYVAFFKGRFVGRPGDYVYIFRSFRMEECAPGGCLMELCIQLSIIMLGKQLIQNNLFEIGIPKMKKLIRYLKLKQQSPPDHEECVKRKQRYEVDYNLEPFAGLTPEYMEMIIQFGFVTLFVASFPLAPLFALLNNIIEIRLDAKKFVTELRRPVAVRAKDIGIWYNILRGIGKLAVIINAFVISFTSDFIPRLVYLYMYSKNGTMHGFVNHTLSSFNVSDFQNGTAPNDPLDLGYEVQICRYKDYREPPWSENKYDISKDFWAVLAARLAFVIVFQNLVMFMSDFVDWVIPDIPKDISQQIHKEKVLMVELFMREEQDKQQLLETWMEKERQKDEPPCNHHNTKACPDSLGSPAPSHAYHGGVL

Mus musculus = test: In vivo inhibition of PAT1 in intestinal closed-loop CD-1 mouse model harboring CFTR delF508/delF508 mutant assessed as reduction in loop weight/length ratio in ileum measured for 30 mins; format: functional, organism-based
Outline: as §1

[4] = molecular target: T2, Chloride anion exchanger (Homo sapiens) (UniProt P40879); test: Inhibition of SLC26A3 (unknown origin) expressed in rat FRT cells coexpressing YFP halide-sensing protein assessed as iodide-chloride exchange at 25 uM incubated for 2 sec by fluorescence quenching analysis; format: cell-based
T2 sequence (whole entry): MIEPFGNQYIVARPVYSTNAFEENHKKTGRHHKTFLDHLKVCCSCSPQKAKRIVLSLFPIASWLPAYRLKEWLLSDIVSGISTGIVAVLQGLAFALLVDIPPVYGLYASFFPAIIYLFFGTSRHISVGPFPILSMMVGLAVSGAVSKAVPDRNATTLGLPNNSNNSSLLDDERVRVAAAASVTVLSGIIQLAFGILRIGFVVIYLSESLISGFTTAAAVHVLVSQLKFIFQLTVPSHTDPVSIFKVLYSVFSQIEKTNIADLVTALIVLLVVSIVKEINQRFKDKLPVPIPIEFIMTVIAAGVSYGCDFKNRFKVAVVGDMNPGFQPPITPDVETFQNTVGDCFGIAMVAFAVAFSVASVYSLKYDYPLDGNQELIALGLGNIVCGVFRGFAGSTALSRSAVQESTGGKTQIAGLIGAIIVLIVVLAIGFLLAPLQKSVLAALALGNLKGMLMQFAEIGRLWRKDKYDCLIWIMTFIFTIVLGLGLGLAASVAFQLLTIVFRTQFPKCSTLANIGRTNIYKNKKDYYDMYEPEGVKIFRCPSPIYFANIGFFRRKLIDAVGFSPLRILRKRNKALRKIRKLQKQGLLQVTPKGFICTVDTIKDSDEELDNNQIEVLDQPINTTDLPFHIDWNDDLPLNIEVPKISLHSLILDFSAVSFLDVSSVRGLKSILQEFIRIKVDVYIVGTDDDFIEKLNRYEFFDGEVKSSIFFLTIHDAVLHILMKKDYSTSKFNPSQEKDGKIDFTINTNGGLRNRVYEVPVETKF

Solute carrier family 26 member 6 (Mus musculus), sequence (Q8CIW6 whole entry, looked up): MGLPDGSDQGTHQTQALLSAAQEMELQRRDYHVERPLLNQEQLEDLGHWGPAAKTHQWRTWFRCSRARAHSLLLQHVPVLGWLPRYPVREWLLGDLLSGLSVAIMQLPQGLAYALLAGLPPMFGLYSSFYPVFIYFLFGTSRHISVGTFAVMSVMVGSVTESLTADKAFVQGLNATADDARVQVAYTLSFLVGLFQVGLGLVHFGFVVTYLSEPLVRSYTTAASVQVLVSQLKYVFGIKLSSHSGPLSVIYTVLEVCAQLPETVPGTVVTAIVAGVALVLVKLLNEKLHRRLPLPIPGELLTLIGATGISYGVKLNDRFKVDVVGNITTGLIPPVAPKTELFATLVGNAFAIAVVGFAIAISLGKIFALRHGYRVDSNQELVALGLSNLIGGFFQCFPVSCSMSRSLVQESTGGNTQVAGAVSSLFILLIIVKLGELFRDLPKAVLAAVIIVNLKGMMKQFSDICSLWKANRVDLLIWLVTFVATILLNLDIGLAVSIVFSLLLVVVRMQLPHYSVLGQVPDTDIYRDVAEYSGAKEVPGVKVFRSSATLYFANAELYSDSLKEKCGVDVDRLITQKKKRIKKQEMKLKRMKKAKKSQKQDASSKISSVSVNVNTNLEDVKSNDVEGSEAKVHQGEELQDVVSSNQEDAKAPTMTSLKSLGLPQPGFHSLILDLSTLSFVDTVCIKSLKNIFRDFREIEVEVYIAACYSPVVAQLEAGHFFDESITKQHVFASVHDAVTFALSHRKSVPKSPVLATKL

With `CCOC(=O)c1nc(N(C)Cc2ccccc2)c2c(C)noc2n1` as the compound, how does the IC50 [1] read?
The IC50 was 1 µM.

What about the “inhibition (INH)” value [2] of the same compound?
The value was greater than 90%.

And the inhibition [3]?
The inhibition was “inactive”.

And the inhibition (Mus musculus)?
Its inhibition is “Active”.

And the inhibition [4]?
Its inhibition is “inactive”.
